{"source": "ChEMBL document CHEMBL1153732", "about": "“Lamiridosins, hepatitis C virus entry inhibitors from Lamium album” (J Nat Prod, 2009)", "note": "The source made the active and inactive calls. The calls are words filed in the database; no cut-off is given here."}
{"tested_on": "Hepatitis C virus", "assay": "Antiviral activity against HCV expressing E1E2 glycoprotein with Vpr-deficient HIV vector assessed as inhibition of viral entry in human Huh7 cells at 20 ug/ml after 72 hrs by luciferase reporter gene assay in presence of beta-glucosidase enzyme for 0.5 hrs", "format": "functional, Hepacivirus hominis", "conditions": "Huh-7", "procedure,_shortened": "(§1)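 Iridoid glucosides were hydrolysed with β-glucosidase for 0.5 h or 4 h before testing at 20 µg/mL. Hydrolysates were mixed at rt with HCVpp and incubated with Huh7 cells for 6 h, then the medium was changed. Luciferase was read at 72 h postinfection as % inhibition. Duplicates, ≥3 experiments.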", "units": {"inhibition at 20 µg/mL": "%"}}
{"smiles": "COC(=O)C1=CO[C@@H](O[C@@H]2O[C@H](CO)[C@@H](O)[C@H](O)[C@H]2O)[C@H]2[C@@H]1[C@H](O)C[C@]2(C)O", "note": "[SHANZHISIDE METHYL ESTER]", "inhibition at 20 µg/mL": 49}
{"smiles": "O=C(/C=C/c1ccc(O)cc1)OCC1=C[C@@H](O)[C@@H]2C=CO[C@@H](O[C@@H]3O[C@H](CO)[C@@H](O)[C@H](O)[C@H]3O)[C@H]12", "note": "[EUROSTOSIDE]", "inhibition at 20 µg/mL": 46.6}
{"smiles": "COC(=O)C1=CO[C@@H](O[C@@H]2O[C@H](CO)[C@@H](O)[C@H](O)[C@H]2O)[C@@H]2[C@@H](C)[C@@H](O)C[C@H]12", "note": "[LOGANIN]", "inhibition at 20 µg/mL": 24.8}
{"smiles": "O=C(OCC1=C[C@@H](O)[C@@H]2C=CO[C@@H](O[C@@H]3O[C@H](CO)[C@@H](O)[C@H](O)[C@H]3O)[C@H]12)c1ccc(O)cc1", "note": "[AGNUSIDE]", "inhibition at 20 µg/mL": 12.9}
{"smiles": "COC(=O)C1=CO[C@@H](O[C@@H]2O[C@H](CO)[C@@H](O)[C@H](O)[C@H]2O)[C@H]2[C@@H]1C(=O)C[C@@H]2C", "note": "[VERBENALIN]", "inhibition at 20 µg/mL": 21.9}
{"tested_on": "Hepatitis C virus", "assay": "Antiviral activity against HCV expressing E1E2 glycoprotein with Vpr-deficient HIV vector assessed as inhibition of viral entry in human Huh7 cells at 20 ug/ml after 72 hrs by luciferase reporter gene assay in presence of beta-glucosidase enzyme for 4 hrs", "format": "functional, Hepacivirus hominis", "conditions": "Huh-7", "procedure,_shortened": "as §1", "units": {"inhibition at 20 µg/mL": "%"}}
{"smiles": "COC(=O)C1=CO[C@@H](O[C@@H]2O[C@H](CO)[C@@H](O)[C@H](O)[C@H]2O)[C@H]2[C@@H]1[C@H](O)C[C@]2(C)O", "note": "[SHANZHISIDE METHYL ESTER]", "inhibition at 20 µg/mL": 61.2}
{"smiles": "O=C(/C=C/c1ccc(O)cc1)OCC1=C[C@@H](O)[C@@H]2C=CO[C@@H](O[C@@H]3O[C@H](CO)[C@@H](O)[C@H](O)[C@H]3O)[C@H]12", "note": "[EUROSTOSIDE]", "inhibition at 20 µg/mL": 56.6}
{"smiles": "COC(=O)C1=CO[C@@H](O[C@@H]2O[C@H](CO)[C@@H](O)[C@H](O)[C@H]2O)[C@@H]2[C@@H](C)[C@@H](O)C[C@H]12", "note": "[LOGANIN]", "inhibition at 20 µg/mL": 41.4}
{"smiles": "O=C(OCC1=C[C@@H](O)[C@@H]2C=CO[C@@H](O[C@@H]3O[C@H](CO)[C@@H](O)[C@H](O)[C@H]3O)[C@H]12)c1ccc(O)cc1", "note": "[AGNUSIDE]", "inhibition at 20 µg/mL": 20.3}
{"smiles": "COC(=O)C1=CO[C@@H](O[C@@H]2O[C@H](CO)[C@@H](O)[C@H](O)[C@H]2O)[C@H]2[C@@H]1C(=O)C[C@@H]2C", "note": "[VERBENALIN]", "inhibition at 20 µg/mL": 43.4}
{"tested_on": "Hepatitis C virus", "assay": "Antiviral activity against HCV expressing E1E2 glycoprotein with Vpr-deficient HIV vector assessed as inhibition of pseudoparticle entry in human Huh7 cells at 100 ug/ml preincubated for 20 mins measured after 72 hrs by luciferase reporter gene assay", "format": "functional", "conditions": "Hepacivirus hominis, Huh-7", "procedure,_shortened": "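HCV E1E2 or VSVG pseudoviruses were made by cotransfecting 293T cells with the envelope plasmid and pNL4-3-Luc-R-E-, then harvested at 48 h and filtered. Each pseudovirus was preincubated 20 min at rt with 100 µg/mL sample or DMSO, then put on Huh7 cells for 6 h before the medium was replaced. Luciferase was read at 72 h as % of no-drug control. Duplicates, ≥3 experiments.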"}
{"smiles": "COC(=O)C1=CO[C@@H](O[C@@H]2O[C@H](CO)[C@@H](O)[C@H](O)[C@H]2O)[C@H]2[C@@H]1[C@H](O)[C@H](O)[C@]2(C)O", "Activity": "inactive"}
{"tested_on": "Hepatitis C virus", "assay": "Antiviral activity against HCV expressing E1E2 glycoprotein with Vpr-deficient HIV vector assessed as inhibition of viral entry in human Huh7 cells at 20 ug/ml measured after 72 hrs by luciferase reporter gene assay", "format": "functional, organism-based", "conditions": "Hepacivirus hominis, Huh-7", "procedure,_shortened": "(§2)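 HCVpp (E1E2 with HIV luciferase vector, made in 293T) was mixed at room temperature with 20 µg/mL compound and added to Huh7 cells for 6 h, then replaced by growth medium. Cells were lysed at 72 h postinfection and luciferase read as % inhibition. Samples in duplicate, experiments repeated at least three times.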"}
{"smiles": "OCC1=C[C@@H](O)[C@@H]2C=CO[C@@H](O[C@@H]3O[C@H](CO)[C@@H](O)[C@H](O)[C@H]3O)[C@H]12", "Activity": "inactive"}
{"smiles": "COC(=O)C1=CO[C@@H](O[C@@H]2O[C@H](CO)[C@@H](O)[C@H](O)[C@H]2O)[C@H]2[C@@H]1[C@H](O)[C@H](O)[C@]2(C)O", "Activity": "inactive"}
{"smiles": "COC(=O)C1=CO[C@@H](O[C@@H]2O[C@H](CO)[C@@H](O)[C@H](O)[C@H]2O)[C@H]2[C@@H]1[C@H](O)C[C@]2(C)O", "note": "[SHANZHISIDE METHYL ESTER]", "Activity": "inactive"}
{"smiles": "O=C(/C=C/c1ccc(O)cc1)OCC1=C[C@@H](O)[C@@H]2C=CO[C@@H](O[C@@H]3O[C@H](CO)[C@@H](O)[C@H](O)[C@H]3O)[C@H]12", "note": "[EUROSTOSIDE]", "Activity": "inactive"}
{"smiles": "COC(=O)C1=CO[C@@H](O[C@@H]2O[C@H](CO)[C@@H](O)[C@H](O)[C@H]2O)[C@@H]2[C@@H](C)[C@@H](O)C[C@H]12", "note": "[LOGANIN]", "Activity": "inactive"}
{"smiles": "O=C(OCC1=C[C@@H](O)[C@@H]2C=CO[C@@H](O[C@@H]3O[C@H](CO)[C@@H](O)[C@H](O)[C@H]3O)[C@H]12)c1ccc(O)cc1", "note": "[AGNUSIDE]", "Activity": "inactive"}
{"smiles": "COC(=O)C1=CO[C@@H](O[C@@H]2O[C@H](CO)[C@@H](O)[C@H](O)[C@H]2O)[C@H]2[C@@H]1C(=O)C[C@@H]2C", "note": "[VERBENALIN]", "Activity": "inactive"}
{"biological_target": "T1, CD81 antigen (Homo sapiens) (UniProt P60033)", "T1 sequence (whole entry)": "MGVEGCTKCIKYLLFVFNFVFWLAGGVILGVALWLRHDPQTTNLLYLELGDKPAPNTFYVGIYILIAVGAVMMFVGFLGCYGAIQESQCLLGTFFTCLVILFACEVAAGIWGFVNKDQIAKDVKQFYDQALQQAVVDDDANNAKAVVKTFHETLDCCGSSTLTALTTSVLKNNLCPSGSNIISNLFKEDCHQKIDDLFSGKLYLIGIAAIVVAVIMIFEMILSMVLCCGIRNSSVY", "assay": "Inhibition of human recombinant GST-tagged CD81 protein assessed as HCV E1E2 binding after 1 hr by Western blot analysis", "conditions": "not given", "procedure,_shortened": "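Lysates of 293T cells expressing HCV E1E2 were taken 48 h post-transfection in 0.5% Triton X-100 buffer with protease inhibitor and clarified. They were rocked with 50 µg/mL compound or DMSO and 5 µg CD81-GST (large extracellular loop of human CD81) at 4 °C for 16 h. Glutathione beads were added for 1 h at 4 °C, then washed. Western blot for E2 and GST; GST alone served as control.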"}
{"smiles": "COC(=O)C1=CO[C@@H](O[C@@H]2O[C@H](CO)[C@@H](O)[C@H](O)[C@H]2O)[C@H]2[C@@H]1[C@H](O)C[C@]2(C)O", "note": "[SHANZHISIDE METHYL ESTER]", "Activity": "inactive"}
{"smiles": "O=C(/C=C/c1ccc(O)cc1)OCC1=C[C@@H](O)[C@@H]2C=CO[C@@H](O[C@@H]3O[C@H](CO)[C@@H](O)[C@H](O)[C@H]3O)[C@H]12", "note": "[EUROSTOSIDE]", "Activity": "inactive"}
{"smiles": "COC(=O)C1=CO[C@@H](O[C@@H]2O[C@H](CO)[C@@H](O)[C@H](O)[C@H]2O)[C@@H]2[C@@H](C)[C@@H](O)C[C@H]12", "note": "[LOGANIN]", "Activity": "inactive"}
{"smiles": "COC(=O)C1=CO[C@@H](O)[C@@H]2C(CO)=CC[C@H]12", "note": "[GENIPIN]", "Activity": "inactive"}
{"tested_on": "Hepatitis C virus", "assay": "Antiviral activity against HCV expressing E1E2 glycoprotein with Vpr-deficient HIV vector assessed as inhibition of viral entry in human Huh7 cells at 20 ug/ml after 72 hrs by luciferase reporter gene assay", "format": "functional, Hepacivirus hominis", "conditions": "Huh-7, 72 h", "procedure,_shortened": "as §2", "units": {"inhibition at 20 µg/mL": "%"}}
{"smiles": "COC(=O)C1=CO[C@@H](O[C@@H]2O[C@H](CO)[C@@H](O)[C@H](O)[C@H]2O)[C@H]2[C@@H]1[C@H](O)C[C@]2(C)O", "note": "[SHANZHISIDE METHYL ESTER]", "inhibition at 20 µg/mL": -13.1}
{"smiles": "COC(=O)C1=CO[C@@H](O)[C@@H]2C(CO)=CC[C@H]12", "note": "[GENIPIN]", "inhibition at 20 µg/mL": 73.2}
{"tested_on": "Hepatitis C virus", "assay": "Antiviral activity against HCV infected in human Huh7 cells assessed as inhibition of viral replication after 48 hrs by NS5A staining", "conditions": "Huh-7, 48 h", "units": {"IC50": "µg/mL"}}
{"smiles": "COC(=O)C1=CO[C@@H](O[C@@H]2O[C@H](CO)[C@@H](O)[C@H](O)[C@H]2O)[C@H]2[C@@H]1[C@H](O)C[C@]2(C)O", "note": "[SHANZHISIDE METHYL ESTER]", "IC50": 18}
{"smiles": "O=C(/C=C/c1ccc(O)cc1)OCC1=C[C@@H](O)[C@@H]2C=CO[C@@H](O[C@@H]3O[C@H](CO)[C@@H](O)[C@H](O)[C@H]3O)[C@H]12", "note": "[EUROSTOSIDE]", "IC50": 20}
{"smiles": "COC(=O)C1=CO[C@@H](O[C@@H]2O[C@H](CO)[C@@H](O)[C@H](O)[C@H]2O)[C@@H]2[C@@H](C)[C@@H](O)C[C@H]12", "note": "[LOGANIN]", "IC50": 16}
{"smiles": "COC(=O)C1=CO[C@@H](O)[C@@H]2C(CO)=CC[C@H]12", "note": "[GENIPIN]", "IC50": 20}
